Source: ChEMBL document CHEMBL1123041, “Synthesis of new bis(aminoethanethiol) (BAT) derivatives: possible ligands for 99mTc brain imaging agents” (J Med Chem, 1985)
Each block holds one molecule with its values, some of them ahead of it.

Assays:
[1] = tested on: Rattus norvegicus; experiment: Biodistribution in Sprague-Dawley rat kidneys(2) 15 minutes after intravenous administration, [99mTc]/[125I] IAP ratio); assay type: ADME, organism-based, Kidney; conditions: in vivo, 0.25 h
Outline: (§1)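 99mTc complex and [125I]iodoantipyrine were co-injected iv into rats. Rats were killed by cardiectomy at 2 or 15 min, and organs were excised, weighed and gamma-counted in two channels with spillover correction. The ratio is 99mTc percent dose divided by 125I percent dose in the same organ, averaged over three rats. Radiochemical purity of the complexes was >95% by reversed-phase HPLC.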

[2] = tested on: Rattus norvegicus; experiment: Biodistribution in Sprague-Dawley rat skin 15 minutes after intravenous administration, [99mTc]/[125I] IAP ratio); assay type: ADME, organism-based, Zone of skin; conditions: in vivo, 0.25 h; outline: as §1
[3] = tested on: Rattus norvegicus; experiment: Biodistribution in Sprague-Dawley rat liver 15 minutes after intravenous administration, [99mTc]/[125I] IAP ratio); assay type: ADME, organism-based; conditions: in vivo, 0.25 h; outline: as §1
[4] = tested on: Rattus norvegicus; experiment: Biodistribution in Sprague-Dawley rat small intestine 2 minutes after intravenous administration, [99mTc]/[125I] IAP ratio); assay type: ADME, organism-based; conditions: in vivo; outline: as §1
[5] = tested on: Rattus norvegicus; experiment: Biodistribution in Sprague-Dawley rat lungs(2) 2 minutes after intravenous administration, [99mTc]/[125I] IAP ratio); assay type: ADME, organism-based, Lung; conditions: in vivo; outline: as §1
[6] = tested on: Rattus norvegicus; experiment: Biodistribution in Sprague-Dawley rat thyroid 15 minutes after intravenous administration, [99mTc]/[125I] IAP ratio); assay type: ADME, organism-based, Thyroid gland; conditions: in vivo, 0.25 h; outline: as §1
[7] = tested on: Rattus norvegicus; experiment: Biodistribution in Sprague-Dawley rat spleen 2 minutes after intravenous administration, [99mTc]/[125I] IAP ratio); assay type: ADME, organism-based; conditions: in vivo; outline: as §1
[8] = tested on: Rattus norvegicus; experiment: Biodistribution in Sprague-Dawley rat brain 15 minutes after intravenous administration, [99mTc]/[125I] IAP ratio); assay type: ADME, organism-based; conditions: in vivo, 0.25 h; outline: as §1
[9] = tested on: Rattus norvegicus; experiment: Biodistribution in Sprague-Dawley rat blood 2 minutes after intravenous administration, [99mTc]/[125I] IAP ratio); assay type: ADME, organism-based; conditions: in vivo; outline: as §1
[10] = Partition coefficient was determined at pH 7.0.; assay type: ADME; conditions: octanol/water
Outline: (§2)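 99mTc-labelled BAT complex shaken with 3 g each of 1-octanol and 0.1 M phosphate buffer (pH 7.0), vortexed 3 min at room temperature, centrifuged 5 min. Two 0.5 g samples per layer counted in a well counter; PC = cpm/g octanol over cpm/g buffer. Octanol layer repartitioned until values were consistent; usually repeated three times.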

[11] = tested on: Rattus norvegicus; experiment: Biodistribution in Sprague-Dawley rat muscle 2 minutes after intravenous administration, [99mTc]/[125I] IAP ratio); assay type: ADME, organism-based, Muscle tissue; conditions: in vivo; outline: as §1
[12] = tested on: Rattus norvegicus; experiment: Biodistribution in Sprague-Dawley rat lungs(2) 15 minutes after intravenous administration, [99mTc]/[125I] IAP ratio); assay type: ADME, organism-based, Lung; conditions: in vivo, 0.25 h; outline: as §1
[13] = tested on: Rattus norvegicus; experiment: Biodistribution in Sprague-Dawley rat liver 2 minutes after intravenous administration, [99mTc]/[125I] IAP ratio); assay type: ADME, organism-based; conditions: in vivo; outline: as §1
[14] = tested on: Rattus norvegicus; experiment: Biodistribution in Sprague-Dawley rat heart 2 minutes after intravenous administration, [99mTc]/[125I] IAP ratio); assay type: ADME, organism-based; conditions: in vivo; outline: as §1
[15] = species: Homo sapiens; experiment: The human serum protein binding activity was determined; assay type: functional
Outline: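 Equilibrium dialysis: 0.4 mL pooled human serum against 0.4 mL 0.15 M phosphate buffer pH 7.4 containing 99mTc complex (~0.025 μCi), rotated 18 h at 37 °C. Both sides weighed and counted; percent free = buffer/serum radioactivity concentration ratio × 100. Membrane counted afterwards to check membrane binding.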

[16] = tested on: Rattus norvegicus; experiment: Biodistribution in Sprague-Dawley rat spleen 15 minutes after intravenous administration, [99mTc]/[125I] IAP ratio); assay type: ADME, organism-based; conditions: in vivo, 0.25 h; outline: as §1
[17] = tested on: Rattus norvegicus; experiment: Biodistribution in Sprague-Dawley rat skin 2 minutes after intravenous administration, [99mTc]/[125I] IAP ratio); assay type: ADME, organism-based, Zone of skin; conditions: in vivo; outline: as §1
[18] = tested on: Rattus norvegicus; experiment: Biodistribution in Sprague-Dawley rat heart 15 minutes after intravenous administration, [99mTc]/[125I] IAP ratio); assay type: ADME, organism-based; conditions: in vivo, 0.25 h; outline: as §1
[19] = tested on: Rattus norvegicus; experiment: Biodistribution in Sprague-Dawley rat blood 15 minutes after intravenous administration, [99mTc]/[125I] IAP ratio); assay type: ADME, organism-based; conditions: in vivo, 0.25 h; outline: as §1
[20] = tested on: Rattus norvegicus; experiment: Biodistribution in Sprague-Dawley rat muscle 15 minutes after intravenous administration, [99mTc]/[125I] IAP ratio); assay type: ADME, organism-based, Muscle tissue; conditions: in vivo, 0.25 h; outline: as §1
[21] = tested on: Rattus norvegicus; experiment: Biodistribution in Sprague-Dawley rat thyroid 2 minutes after intravenous administration, [99mTc]/[125I] IAP ratio); assay type: ADME, organism-based, Thyroid gland; conditions: in vivo; outline: as §1
[22] = tested on: Rattus norvegicus; experiment: Biodistribution in Sprague-Dawley rat stomach 15 minutes after intravenous administration, [99mTc]/[125I] IAP ratio); assay type: ADME, organism-based; conditions: in vivo, 0.25 h; outline: as §1
[23] = tested on: Rattus norvegicus; experiment: Biodistribution in Sprague-Dawley rat small intestine 15 minutes after intravenous administration, [99mTc]/[125I] IAP ratio); assay type: ADME, organism-based; conditions: in vivo, 0.25 h; outline: as §1
[24] = tested on: Rattus norvegicus; experiment: Biodistribution in Sprague-Dawley rat brain 2 minutes after intravenous administration, [99mTc]/[125I] IAP ratio); assay type: ADME, organism-based; conditions: in vivo; outline: as §1
[25] = tested on: Rattus norvegicus; experiment: Biodistribution in Sprague-Dawley rat kidneys(2) 2 minutes after intravenous administration, [99mTc]/[125I] IAP ratio); assay type: ADME, organism-based, Kidney; conditions: in vivo; outline: as §1
[26] = tested on: Rattus norvegicus; experiment: Biodistribution in Sprague-Dawley rat stomach 2 minutes after intravenous administration, [99mTc]/[125I] IAP ratio); assay type: ADME, organism-based; conditions: in vivo; outline: as §1
[27] = tested on: Rattus norvegicus; experiment: Biodistribution in Sprague-Dawley rat stomach 15 minutes after intravenous administration, [99mTc]/[125I]IAP ratio); assay type: ADME, organism-based; conditions: in vivo, 0.25 h; outline: as §1
[28] = tested on: Rattus norvegicus; experiment: Biodistribution in Sprague-Dawley rat blood 2 minutes after intravenous administration, [99mTc]/[125I]IAP ratio); assay type: ADME, organism-based; conditions: in vivo; outline: as §1
[29] = tested on: Rattus norvegicus; experiment: Biodistribution in Sprague-Dawley rat blood 15 minutes after intravenous administration, [99mTc]/[125I]IAP ratio); assay type: ADME, organism-based; conditions: in vivo, 0.25 h; outline: as §1
[30] = Partition coefficient was determined atpH 7.0.; assay type: ADME; conditions: octanol/water, pH 7; outline: as §2
[31] = tested on: Rattus norvegicus; experiment: Biodistribution in Sprague-Dawley rat liver 2 minutes after intravenous administration, [99mTc]/[125I]IAP ratio); assay type: ADME, organism-based; conditions: in vivo; outline: as §1
[32] = tested on: Rattus norvegicus; experiment: Biodistribution in Sprague-Dawley rat spleen 15 minutes after intravenous administration, [99mTc]/[125I]IAP ratio); assay type: ADME, organism-based; conditions: in vivo, 0.25 h; outline: as §1
[33] = tested on: Rattus norvegicus; experiment: Biodistribution in Sprague-Dawley rat thyroid 15 minutes after intravenous administration, [99mTc]/[125I]IAP ratio); assay type: ADME, organism-based, Thyroid gland; conditions: in vivo, 0.25 h; outline: as §1
[34] = tested on: Rattus norvegicus; experiment: Biodistribution in Sprague-Dawley rat skin 2 minutes after intravenous administration, [99mTc]/[125I]IAP ratio); assay type: ADME, organism-based, Zone of skin; conditions: in vivo; outline: as §1
[35] = tested on: Rattus norvegicus; experiment: Biodistribution in Sprague-Dawley rat small intestine 15 minutes after intravenous administration, [99mTc]/[125I]IAP ratio); assay type: ADME, organism-based; conditions: in vivo, 0.25 h; outline: as §1
[36] = tested on: Rattus norvegicus; experiment: Biodistribution in Sprague-Dawley rat liver 15 minutes after intravenous administration, [99mTc]/[125I]IAP ratio); assay type: ADME, organism-based; conditions: in vivo, 0.25 h; outline: as §1
[37] = tested on: Rattus norvegicus; experiment: Biodistribution in Sprague-Dawley rat muscle 2 minutes after intravenous administration, [99mTc]/[125I]IAP ratio); assay type: ADME, organism-based, Muscle tissue; conditions: in vivo; outline: as §1
[38] = tested on: Rattus norvegicus; experiment: Biodistribution in Sprague-Dawley rat muscle 15 minutes after intravenous administration, [99mTc]/[125I]IAP ratio); assay type: ADME, organism-based, Muscle tissue; conditions: in vivo, 0.25 h; outline: as §1
[39] = tested on: Rattus norvegicus; experiment: Biodistribution in Sprague-Dawley rat thyroid 2 minutes after intravenous administration, [99mTc]/[125I]IAP ratio); assay type: ADME, organism-based, Thyroid gland; conditions: in vivo; outline: as §1
[40] = tested on: Rattus norvegicus; experiment: Biodistribution in Sprague-Dawley rat kidneys(2) 15 minutes after intravenous administration, [99mTc]/[125I]IAP ratio); assay type: ADME, organism-based, Kidney; conditions: in vivo, 0.25 h; outline: as §1
[41] = tested on: Rattus norvegicus; experiment: Biodistribution in Sprague-Dawley rat skin 15 minutes after intravenous administration, [99mTc]/[125I]IAP ratio); assay type: ADME, organism-based, Zone of skin; conditions: in vivo, 0.25 h; outline: as §1
[42] = tested on: Rattus norvegicus; experiment: Biodistribution in Sprague-Dawley rat spleen 2 minutes after intravenous administration, [99mTc]/[125I]IAP ratio); assay type: ADME, organism-based; conditions: in vivo; outline: as §1
[43] = tested on: Rattus norvegicus; experiment: Biodistribution in Sprague-Dawley rats heart 15 minutes after intravenous administration, [99mTc]/[125I]IAP ratio); assay type: ADME, organism-based; conditions: in vivo, 0.25 h; outline: as §1
[44] = tested on: Rattus norvegicus; experiment: Biodistribution in Sprague-Dawley rat brain 2 minutes after intravenous administration, [99mTc]/[125I]IAP ratio); assay type: ADME, organism-based; conditions: in vivo; outline: as §1
[45] = tested on: Rattus norvegicus; experiment: Biodistribution in Sprague-Dawley rat lungs(2) 15 minutes after intravenous administration, [99mTc]/[125I]IAP ratio); assay type: ADME, organism-based, Lung; conditions: in vivo, 0.25 h; outline: as §1
[46] = tested on: Rattus norvegicus; experiment: Biodistribution in Sprague-Dawley rat heart 2 minutes after intravenous administration, [99mTc]/[125I]IAP ratio); assay type: ADME, organism-based; conditions: in vivo; outline: as §1
[47] = tested on: Rattus norvegicus; experiment: Biodistribution in Sprague-Dawley rat kidneys(2) 2 minutes after intravenous administration, [99mTc]/[125I]IAP ratio); assay type: ADME, organism-based, Kidney; conditions: in vivo; outline: as §1
[48] = tested on: Rattus norvegicus; experiment: Biodistribution in Sprague-Dawley rat brain 15 minutes after intravenous administration, [99mTc]/[125I]IAP ratio); assay type: ADME, organism-based; conditions: in vivo, 0.25 h; outline: as §1
[49] = tested on: Rattus norvegicus; experiment: Biodistribution in Sprague-Dawley rat stomach 2 minutes after intravenous administration, [99mTc]/[125I]IAP ratio); assay type: ADME, organism-based; conditions: in vivo; outline: as §1
[50] = tested on: Rattus norvegicus; experiment: Biodistribution in Sprague-Dawley rat small intestine 2 minutes after intravenous administration, [99mTc]/[125I]IAP ratio); assay type: ADME, organism-based; conditions: in vivo; outline: as §1
[51] = tested on: Rattus norvegicus; experiment: Biodistribution in Sprague-Dawley rat lungs(2) 2 minutes after intravenous administration, [99mTc]/[125I]IAP ratio); assay type: ADME, organism-based, Lung; conditions: in vivo; outline: as §1

Dose [1]: 1.1%
Dose [2]: 11.8%
Dose [3]: 17.4%
Dose [4]: 4.47%
Dose [5]: 5.49%
Dose [6]: 0.063%
Dose [7]: 0.149%
Dose [8]: 0.297%
Dose [9]: 7.81%
Partition coefficient [10]: 260
Dose [11]: 7.09%
Dose [12]: 0.877%
Dose [13]: 11.9%
Dose [14]: 4.46%
Free [15]: 23.4%
Dose [16]: 0.197%
Dose [17]: 5.21%
Dose [18]: 0.395%
Dose [19]: 2.56%
Dose [20]: 15.1%
Dose [21]: 0.292%
Dose [22]: 3.16%
Dose [23]: 12.5%
Dose [24]: 2.3%
Dose [25]: 3.23%
Dose [26]: 1.07%
SMILES: COc1ccccc1C(CNCC(C)(C)S)NCC(C)(C)S (configuration not stated)

Dose [27]: 0.85%
Dose [28]: 18.1%
Dose [29]: 9.14%
Partition coefficient [30]: 64.5
Dose [31]: 16.7%
Dose [32]: 0.309%
Dose [33]: 0.053%
Dose [34]: 6.72%
Dose [35]: 19.5%
Dose [36]: 16.8%
Dose [37]: 13.4%
Dose [38]: 14.9%
Dose [39]: 0.088%
Dose [40]: 2.39%
Dose [41]: 6.53%
Dose [42]: 0.349%
Dose [43]: 0.3%
Dose [44]: 0.24%
Free [15]: 42.5%
Dose [45]: 1.31%
Dose [46]: 0.887%
Dose [47]: 2.21%
Dose [48]: 0.15%
Dose [49]: 1.12%
Dose [50]: 4.46%
Dose [51]: 2.27%
SMILES: CC(C)(S)CNCC(CO)NCC(C)(C)S.Cl.Cl (configuration not stated)
